Measurements of several laboratories.
Lines come from different studies, so protocols differ.
Medium: plasma

C[C@H]1[C@@H](O)O[C@@H]2O[C@@]3(C)CC[C@H]4[C@H](C)CC[C@@H]1[C@@]24OO3 — Tmax (Sprague-Dawley rat; oral, 10 mg/kg): 27 min
N#C[C@@]12C[C@@H]1[C@@H](n1cnc3c(N[C@@H](C4CCC4)C4CC4)nc(I)nc31)[C@H](O)[C@@H]2O — Tmax (male Wistar rat; oral, 3 mg/kg): 120 min
CC(=Nc1ccc(N=Cc2cnccn2)cc1)N(C)C — Tmax (male Sprague-Dawley rat; oral, 200 mg/kg, single dose): ≤ 5 min
O=C(C=Cc1ccccc1)Nc1cc(-c2ccnc(N3CCC(O)CC3)c2)ccn1 — Tmax (female Sprague-Dawley rat; oral, 50 mg/kg): 30 min
Cc1c(C(=O)O)ccc2c3n(nc12)[C@@H]1[C@H](C3)N(CC2CC2)[C@@]2(C(=O)Nc3cc(Cl)ccc32)[C@H]1c1cccc(Cl)c1F — Tmax (male rat; oral, 2 mg/kg): 78 min
CN1Cc2c(N)cccc2C(=O)N1C1CCC(=O)NC1=O (centres unmarked) — Tmax (male Sprague-Dawley rat; oral, 3 mg/kg): ~18 min
CC1(CN)CCN(c2cnc3c(Sc4ccncc4Cl)n[nH]c3n2)CC1 — Tmax (male Sprague-Dawley rat; oral, 10 mg/kg): 4.98 min
Nc1ccc(/C=C/C(=O)NCc2cc3cc(-c4ccc(C(=O)N5CCC(F)(F)CC5)cc4)cc(-c4ccc(F)cc4)c3o2)cn1 — Tmax (rat; oral, 3 mg/kg): 240 min
O=C1CC[C@H](N2Cc3cc(N4CCN(CC5CCN(c6ccc([C@@H]7c8ccc(O)cc8CC[C@@H]7c7ccccc7)cc6)CC5)CC4)ccc3C2=O)C(=O)N1 — Tmax (male Sprague-Dawley rat; oral, 20 mg/kg, fasted): 200 min
CC(=O)CC(=O)C1CC(C)C(=O)C1=O (centres unmarked) — Tmax (male Sprague-Dawley rat; intravenous, 20 mg/kg): 6.6 min
O=c1cc(-c2ccc(O)c(O)c2)oc2cc(O)cc(O)c12 — Tmax (male Sprague-Dawley rat; oral, 30 mg/kg): 30 min
